{"data": "Results collected from several papers", "DRD4": "D(4) dopamine receptor (DRD4, Homo sapiens, UniProt P21917)", "ABHD6": "Monoacylglycerol lipase ABHD6 (ABHD6, Homo sapiens, UniProt Q9BV23)", "note": "Compare with care: the assays were run in different laboratories."}
{"Structure (SMILES)": "CC(CCc1ccc(O)cc1)NCCc1ccc(O)c(O)c1 (stereo not shown)", "target": "DRD4", "read-out": "ligand displacement", "method": "radioligand", "measurement": "IC50", "result": "2420 nM"}
{"Structure (SMILES)": "CN(C(=O)Oc1nsnc1N1CCCCC1)c1cccc([N+](=O)[O-])c1", "target": "ABHD6", "read-out": "enzyme activity", "mode": "inhibitor", "method": "fluorescence", "notes": "lysate", "measurement": "IC50", "result": "1200 nM"}
{"Structure (SMILES)": "C=C1CC1CC(=O)SCCNC(=O)CCNC(=O)[C@H](O)C(C)(C)COP(=O)(O)OP(=O)(O)OC[C@H]1O[C@@H](n2cnc3c(N)ncnc32)[C@H](O)[C@@H]1OP(=O)(O)O (mixture of isomers)", "target": "IVD (Homo sapiens, UniProt P26440)", "read-out": "binding", "method": "absorbance", "measurement": "Kd", "result": "~22500 nM"}
{"Structure (SMILES)": "CNc1nc2cc(OCCCCN3CCN(c4cccc(Cl)c4Cl)CC3)ccc2s1", "target": "5-hydroxytryptamine receptor 5A (HTR5A, Homo sapiens, UniProt P47898)", "read-out": "ligand displacement", "method": "radioligand", "measurement": "Ki", "result": "1300 nM"}
{"Structure (SMILES)": "Cc1ccc(N(C)C(=O)Oc2nsnc2N2CCCCC2)cc1", "target": "ABHD6", "read-out": "enzyme activity", "mode": "inhibitor", "method": "fluorescence", "notes": "lysate", "measurement": "IC50", "result": "150 nM"}
{"Structure (SMILES)": "C[C@H](N)Cn1ncc2ccc3c(c21)CCCO3", "target": "D(4) dopamine receptor (DRD4, Homo sapiens, UniProt P21917, del265-296)", "read-out": "ligand displacement", "method": "radioligand", "measurement": "IC50", "result": "> 100000 nM"}
{"Structure (SMILES)": "CN(C(=O)Oc1nsnc1N1CCCCC1)C1CCCCCCC1", "target": "ABHD6", "read-out": "enzyme activity", "mode": "inhibitor", "method": "fluorescence", "notes": "lysate", "measurement": "IC50", "result": "72 nM"}
{"Structure (SMILES)": "COc1cc(C(=O)N2CC[C@@H](O)[C@@H](N)C2)cc2nc(-c3cc4ccccc4n3CC3CC3)n(C)c12", "target": "Nuclear receptor subfamily 1 group I member 2 (NR1I2, Homo sapiens, UniProt O75469)", "read-out": "reporter gene", "mode": "agonist", "method": "luciferase", "measurement": "EC50", "result": "> 50100 nM"}
{"Structure (SMILES)": "C[C@@H](NC(=O)C[C@@H](N)Cc1ccc(O)cc1)C(=O)NCC(=O)N[C@@H](Cc1ccccc1)C(=O)NNC(=O)[C@H](Cc1ccccc1)NC(=O)CNC(=O)[C@@H](C)NC(=O)C[C@@H](N)Cc1ccc(O)cc1", "target": "Mu-type opioid receptor (Oprm1, Rattus norvegicus, UniProt P33535)", "read-out": "ligand displacement", "method": "radioligand", "measurement": "IC50", "result": "135 nM"}
{"Structure (SMILES)": "OC(c1ccc(F)cc1)C(F)(F)CCN1CCC(O)(c2ccc(Cl)cc2)CC1 (racemic)", "target": "DRD4", "read-out": "cell-free assay", "method": "radioligand", "measurement": "Ki", "result": "51.6 nM"}
{"Structure (SMILES)": "CC(=O)N[C@@H](Cc1ccccc1Cl)C(=O)N1CCC[C@H]1C(=O)N1CCC[C@H]1C(=O)N1CCC[C@H]1C(=O)N1CCC[C@H]1C(=O)O", "target": "Vasodilator-stimulated phosphoprotein (VASP, Homo sapiens, UniProt P50552)", "read-out": "binding", "method": "fluorescence", "measurement": "Kd", "result": "13000 nM"}
{"Structure (SMILES)": "CNC(=O)c1cccc(-c2ccc(O[C@H]3O[C@H](CO)[C@@H](O)[C@H](O)[C@@H]3O)cc2)c1", "target": "Type 1 fimbrin D-mannose specific adhesin, N-terminal domain (fimH, Escherichia coli K-12, UniProt P08191)", "read-out": "binding", "method": "BLI", "measurement": "Kd", "result": "0.01 nM"}
{"Structure (SMILES)": "O=C(COc1ccc2cc(C(=O)Nc3ccccc3)ccc2c1)NCc1ccc(OP(=O)(O)O)c(OP(=O)(O)O)c1", "target": "Signal transducer and activator of transcription 6, SH2 (Homo sapiens, UniProt P42226)", "read-out": "ligand displacement", "method": "FP", "measurement": "Ki", "result": "3470 nM"}
